Assays:
Mus musculus [1] = test: Neurotoxicity in mouse at 20 mg/kg, ip after 0.5 hrs by rotarod test; type: toxicity, organism-based; conditions: in vivo
Mus musculus [2] = test: Neurotoxicity in mouse at 40 mg/kg, ip after 4 hrs by rotarod test; type: toxicity, organism-based; conditions: in vivo
[3] = Retention time of the compound in mouse liver microsomes at 20 uM preincubated for 15 mins followed by addition of NADPH-regenerating system measured after 5 to 90 mins by […] analysis; type: ADME
Method in brief: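 Mouse liver microsomes (0.4 mg/mL) with test compound (20 µM) in 100 mM potassium phosphate, pH 7.4, were preincubated 15 min at 37 °C. An NADPH-regenerating system was then added and incubation ran 5–90 min at 37 °C. Levallorphan (20 µM) served as internal standard, and reactions were quenched with perchloric acid. The supernatant was analysed by UPLC/MS. Duplicate incubations.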

Rattus norvegicus [4] = test: Toxicity in pilocarpine-induced status epilepticus Sprague-Dawley rat assessed as death at 100 mg/kg, ip after […]; type: organism-based; conditions: in vivo
Rattus norvegicus [5] = test: Neurotoxicity in rat at 30 mg/kg, ip after 4 hrs by rotarod test; type: toxicity, organism-based; conditions: in vivo
Mus musculus [6] = test: Neurotoxicity in mouse at 20 mg/kg, ip after 4 hrs by rotarod test; type: toxicity, organism-based; conditions: in vivo
Vibrio harveyi [7] = test: Antimutagenic activity against Vibrio harveyi BB7XM assessed as inhibition of NQNO-induced mutagenicity after 48 hrs; type: functional
Method in brief: (§1)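 V. harveyi cultures grown exponentially to A600 0.1 at 30 °C, exposed to test compound for 15 min, then to NQNO, and grown on to A600 0.3–0.4. 5 × 10⁶ cells plated on BOSS agar with neomycin (100, final). Neomycin-resistant colonies counted after 48 h at 30 °C. Result given as % inhibition of NQNO mutagenicity; three independent repeats.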

Vibrio harveyi [8] = test: Antimutagenic activity against Vibrio harveyi BB7 assessed as inhibition of NQNO-induced mutagenicity after 48 hrs; type: functional; method in brief: as §1
[9] = Neurotoxicity in ip dosed mouse after […] by rotarod test; type: toxicity, organism-based; conditions: in vivo
Mus musculus [10] = test: Neurotoxicity in mouse at 20 mg/kg, ip after 1 hr by rotarod test; type: toxicity, organism-based; conditions: in vivo
Mus musculus [11] = test: Neurotoxicity in mouse at 20 mg/kg, ip after 2 hrs by rotarod test; type: toxicity, organism-based; conditions: in vivo
Vibrio harveyi [12] = test: Antimutagenic activity against Vibrio harveyi BB7M assessed as inhibition of NQNO-induced mutagenicity after 48 hrs; type: functional; method in brief: as §1
Rattus norvegicus [13] = test: Neurotoxicity in rat at 30 mg/kg, po after […] by rotarod test; type: toxicity, organism-based; conditions: in vivo
in vitro [14] = conditions: mouse, liver microsomes
Vibrio harveyi [15] = test: Mutagenicity in Vibrio harveyi BB7X assessed as number of colonies after 48 hrs (reference value: 15 to 16 no_unit); type: ADME, organism-based; conditions: in vivo
Method in brief: (§2)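 Vibrio harveyi mutagenicity test: test compound was added to exponentially growing cultures (A600 = 0.1, 30 °C) and grown to OD600 0.3–0.4. Then 5 × 10^6 cells were plated on BOSS agar with neomycin (final 100 µg/mL) and incubated 48 h at 30 °C. Neomycin-resistant colonies were counted. Triplicate; controls were water, DMSO and NQNO 40 ng/mL.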

Rattus norvegicus [16] = test: Neurotoxicity in rat at 30 mg/kg, po after 4 hrs by rotarod test; type: toxicity, organism-based; conditions: in vivo
Mus musculus [17] = test: Neurotoxicity in mouse at 20 mg/kg, ip after […] by rotarod test; type: toxicity, organism-based; conditions: in vivo
Mus musculus [18] = test: Anticonvulsant activity in ip dosed mouse assessed as protection against maximal electric shock-induced seizures measured after […]; type: functional
Rattus norvegicus [19] = test: Neurotoxicity in rat at 30 mg/kg, ip after […] by rotarod test; type: toxicity, organism-based; conditions: in vivo
Rattus norvegicus [20] = test: Neurotoxicity in rat at 30 mg/kg, ip after 0.5 hrs by rotarod test; type: toxicity, organism-based; conditions: in vivo
Mus musculus [21] = test: Neurotoxicity in mouse at 300 mg/kg, ip after 0.5 hrs by rotarod test; type: toxicity, organism-based; conditions: in vivo
Method in brief: (§3)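 Mice were dosed ip with compound suspended in 0.5% methylcellulose. Rotarod: a 1 in. knurled rod turning at 6 rpm. Neurotoxicity was scored as failure to stay on the rod for at least 1 min in each of three trials. Results are given as the number of animals affected out of the number tested.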

Vibrio harveyi [22] = test: Mutagenicity in Vibrio harveyi BB7XM assessed as number of colonies after 48 hrs (reference value: 14 no_unit); type: ADME, organism-based; conditions: in vivo; method in brief: as §2
Mus musculus [23] = test: Neurotoxicity in mouse at 40 mg/kg, ip after […] by rotarod test; type: toxicity, organism-based; conditions: in vivo
Vibrio harveyi [24] = test: Mutagenicity in Vibrio harveyi BB7 assessed as number of colonies after 48 hrs (reference value: 13 to 14 no_unit); type: ADME, organism-based; conditions: in vivo; method in brief: as §2
Mus musculus [25] = test: Neurotoxicity in mouse at 100 mg/kg, ip after 0.5 hrs by rotarod test; type: toxicity, organism-based; conditions: in vivo; method in brief: as §3
Rattus norvegicus [26] = test: Neurotoxicity in rat at 30 mg/kg, po after 0.5 hrs by rotarod test; type: toxicity, organism-based; conditions: in vivo
Vibrio harveyi [27] = test: Mutagenicity in Vibrio harveyi BB7M assessed as number of colonies after 48 hrs (reference value: 13 to 14 no_unit); type: ADME, organism-based; conditions: in vivo; method in brief: as §2
Rattus norvegicus [28] = test: Neurotoxicity in rat at 30 mg/kg, ip after 2 hrs by rotarod test; type: toxicity, organism-based; conditions: in vivo
Rattus norvegicus [29] = test: Neurotoxicity in rat at 30 mg/kg, po after 1 hr by rotarod test; type: toxicity, organism-based; conditions: in vivo
Rattus norvegicus [30] = test: Neurotoxicity in rat at 30 mg/kg, ip after 1 hr by rotarod test; type: toxicity, organism-based; conditions: in vivo
Mus musculus [31] = test: Neurotoxicity in mouse at 30 mg/kg, ip after 4 hrs by rotarod test; type: toxicity, organism-based; conditions: in vivo; method in brief: as §3
Mus musculus [32] = test: Neurotoxicity in mouse at 40 mg/kg, ip after 1 hr by rotarod test; type: toxicity, organism-based; conditions: in vivo
Rattus norvegicus [33] = test: Neurotoxicity in rat at 30 mg/kg, po after 2 hrs by rotarod test; type: toxicity, organism-based; conditions: in vivo
in vitro [34] = conditions: mouse, liver microsomes; remark: listed apart in the source
Mus musculus [35] = test: Neurotoxicity in mouse at 40 mg/kg, ip after 2 hrs by rotarod test; type: toxicity, organism-based; conditions: in vivo
Mus musculus [36] = test: Anticonvulsant activity in ip dosed mouse assessed as protection against subcutaneous pentylenetetrazol-induced seizures measured after […]; type: functional

**Q.** With `Cc1cccc(C)c1OCCOCCN[C@@H](C)CO` as the compound, how does the Activity (Mus musculus [1]) read?
**A.** Non-toxic

**Q.** What about the Activity (Mus musculus [2]) of the same compound?
**A.** Non-toxic

**Q.** What about the Retention_time [3] of the same compound?
**A.** 3.8 min

**Q.** What about the Activity (Rattus norvegicus [4]) of the same compound?
**A.** Non-toxic

**Q.** What about the Activity (Rattus norvegicus [5]) of the same compound?
**A.** Non-toxic

**Q.** What about the Activity (Mus musculus [6]) of the same compound?
**A.** Non-toxic

**Q.** What about the “inhibition (INH)” value (Vibrio harveyi [7]) of the same compound?
**A.** 5%

**Q.** And the “inhibition (INH)” value (Vibrio harveyi [8])?
**A.** 70%

**Q.** What about the TD50 at […] [9] of the same compound?
**A.** 39.2 mg/kg

**Q.** And the Activity (Mus musculus [10])?
**A.** Non-toxic

**Q.** And the Activity (Mus musculus [11])?
**A.** Non-toxic

**Q.** And the “inhibition (INH)” value (Vibrio harveyi [12])?
**A.** 69%

**Q.** What about the Activity (Rattus norvegicus [13]) of the same compound?
**A.** Non-toxic

**Q.** And the microsomal CLint at 20 µM (in vitro [14])?
**A.** 47 µL/min/mg

**Q.** What about the Activity (Vibrio harveyi [15]) of the same compound?
**A.** 22

**Q.** And the Activity (Rattus norvegicus [16])?
**A.** Non-toxic

**Q.** What about the Activity (Mus musculus [17]) of the same compound?
**A.** Non-toxic

**Q.** And the ED50 (Mus musculus [18])?
**A.** 11.3 mg/kg

**Q.** And the Activity (Rattus norvegicus [19])?
**A.** Non-toxic

**Q.** What about the Activity (Rattus norvegicus [20]) of the same compound?
**A.** Non-toxic

**Q.** What about the Activity (Mus musculus [21]) of the same compound?
**A.** Toxic

**Q.** What about the Activity (Vibrio harveyi [22]) of the same compound?
**A.** 18

**Q.** What about the Activity (Mus musculus [23]) of the same compound?
**A.** Toxic

**Q.** What about the Activity (Vibrio harveyi [24]) of the same compound?
**A.** 15

**Q.** And the Activity (Mus musculus [25])?
**A.** Toxic

**Q.** What about the Activity (Rattus norvegicus [26]) of the same compound?
**A.** Non-toxic

**Q.** And the Activity (Vibrio harveyi [27])?
**A.** 26

**Q.** And the Activity (Rattus norvegicus [28])?
**A.** Non-toxic

**Q.** And the Activity (Rattus norvegicus [29])?
**A.** Non-toxic

**Q.** What about the Activity (Rattus norvegicus [30]) of the same compound?
**A.** Non-toxic

**Q.** And the Activity (Mus musculus [31])?
**A.** Non-toxic

**Q.** What about the Activity (Mus musculus [32]) of the same compound?
**A.** Non-toxic

**Q.** And the Activity (Rattus norvegicus [33])?
**A.** Non-toxic

**Q.** What about the half-life at 20 µM (in vitro [34]) of the same compound?
**A.** 37 min

**Q.** And the Activity (Mus musculus [35])?
**A.** Non-toxic

**Q.** And the ED50 (Mus musculus [36])?
**A.** > 43 mg/kg
